Reference: ChEMBL document CHEMBL1153620 (Eur J Med Chem, 2009)

Legend:
Mus musculus = assay: Analgesic activity in albino mouse inhibition of acetic acid-induced writhing response at 10 mg/kg, po; format: functional; parameters: scale not given: the % may be the effect or the level left
[1] = molecular target: T1, Prostaglandin G/H synthase 1 (Ovis aries, UniProt P05979); assay: Inhibition of ovine COX1 by enzyme-immuno assay
T1 sequence (P05979 whole entry): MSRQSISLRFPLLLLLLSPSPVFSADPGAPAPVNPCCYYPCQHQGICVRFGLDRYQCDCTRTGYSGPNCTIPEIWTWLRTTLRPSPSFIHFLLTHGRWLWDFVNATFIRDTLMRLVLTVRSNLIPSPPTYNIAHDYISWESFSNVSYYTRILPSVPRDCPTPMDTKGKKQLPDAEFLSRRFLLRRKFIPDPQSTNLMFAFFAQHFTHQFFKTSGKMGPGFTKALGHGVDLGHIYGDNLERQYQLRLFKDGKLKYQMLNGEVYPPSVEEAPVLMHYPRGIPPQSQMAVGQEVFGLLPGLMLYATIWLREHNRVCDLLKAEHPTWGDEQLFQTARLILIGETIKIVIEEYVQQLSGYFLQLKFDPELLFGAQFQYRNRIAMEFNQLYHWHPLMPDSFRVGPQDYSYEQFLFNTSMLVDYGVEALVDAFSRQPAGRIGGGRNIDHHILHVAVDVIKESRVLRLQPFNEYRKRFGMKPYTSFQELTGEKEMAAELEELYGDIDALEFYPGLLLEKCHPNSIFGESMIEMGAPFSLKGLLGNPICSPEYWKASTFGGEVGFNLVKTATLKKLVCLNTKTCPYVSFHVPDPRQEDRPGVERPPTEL

Gastric mucosa = assay: Inhibition of lipid peroxidation assessed as malondialdehyde level per 100 mg of gastric mucosa isolated from albino rat at dose 30 mg/kg, po
Rattus norvegicus [2] = assay: Antiinflammatory activity in rat assessed as inhibition of carrageenan-induced paw edema at 10 mg/kg, po; format: functional
Method in brief: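 Rats, six per group, received the drug suspended in 1% CMC orally 30 min before carrageenan; one group served as control. Carrageenan was given as 0.05 mL of 1% w/v in 0.9% saline under the plantar aponeurosis of the right hind paw.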

Rattus norvegicus [3] = assay: Gastrointestinal toxicity in albino rat assessed as ulcerogenic indicates at dose 30 mg/kg, po; conditions: in vivo

COc1ccc(-c2nnc(CCC(=O)c3ccc(-c4ccccc4)cc3)o2)cc1
Activity (Mus musculus): 51.3%
IC50 [1]: 52.3 µM
MDA content at 30 mg/kg (Gastric mucosa): 6.1 nmol MDA/100 mg tissue
inhibition in vivo at 10 mg/kg (Rattus norvegicus [2]): 59.4%

O=C(CCc1nnc(-c2ccc(Cl)cc2)o1)c1ccc(-c2ccccc2)cc1
Activity (Mus musculus): 61.9%
UI (Rattus norvegicus [3]): 0.6
MDA content at 30 mg/kg (Gastric mucosa): 5.8 nmol MDA/100 mg tissue
inhibition in vivo at 10 mg/kg (Rattus norvegicus [2]): 53.1%

O=C(O)CCC(=O)c1ccc(-c2ccccc2)cc1 [FENBUFEN]
Activity (Mus musculus): 54.1%
IC50 [1]: 3.9 µM
MDA content at 30 mg/kg (Gastric mucosa): 6.8 nmol MDA/100 mg tissue
inhibition in vivo at 10 mg/kg (Rattus norvegicus [2]): 56.3%

O=C(CCc1nnc(COc2ccccc2)o1)c1ccc(-c2ccccc2)cc1
Activity (Mus musculus): 55.8%
UI (Rattus norvegicus [3]): 0.6
MDA content at 30 mg/kg (Gastric mucosa): 5.8 nmol MDA/100 mg tissue
inhibition in vivo at 10 mg/kg (Rattus norvegicus [2]): 53.1%

O=C(CCc1nnc(Cc2ccccc2)o1)c1ccc(-c2ccccc2)cc1
Activity (Mus musculus): 54.1%
UI (Rattus norvegicus [3]): 0.5
MDA content at 30 mg/kg (Gastric mucosa): 5.8 nmol MDA/100 mg tissue
inhibition in vivo at 10 mg/kg (Rattus norvegicus [2]): 50%

O=C(CCc1nnc(-c2ccc(F)cc2)o1)c1ccc(-c2ccccc2)cc1
Activity (Mus musculus): 72.5%
UI (Rattus norvegicus [3]): 0.6
MDA content at 30 mg/kg (Gastric mucosa): 4.6 nmol MDA/100 mg tissue
inhibition in vivo at 10 mg/kg (Rattus norvegicus [2]): 53.1%

O=C(O)Cc1ccccc1Nc1c(Cl)cccc1Cl [DICLOFENAC]
Activity (Mus musculus): 70.3%
MDA content at 30 mg/kg (Gastric mucosa): 8.9 nmol MDA/100 mg tissue
inhibition in vivo at 10 mg/kg (Rattus norvegicus [2]): 65.6%

O=C(CCc1nnc(-c2ccccc2)o1)c1ccc(-c2ccccc2)cc1
Activity (Mus musculus): 51.3%
UI (Rattus norvegicus [3]): 0.4
MDA content at 30 mg/kg (Gastric mucosa): 4.3 nmol MDA/100 mg tissue
inhibition in vivo at 10 mg/kg (Rattus norvegicus [2]): 43.7%

Cc1ccc(-c2nnc(CCC(=O)c3ccc(-c4ccccc4)cc3)o2)cc1
Activity (Mus musculus): 45.1%
UI (Rattus norvegicus [3]): 0.5
MDA content at 30 mg/kg (Gastric mucosa): 5.8 nmol MDA/100 mg tissue
inhibition in vivo at 10 mg/kg (Rattus norvegicus [2]): 50%

O=C(CCc1nnc(-c2ccc([N+](=O)[O-])cc2)o1)c1ccc(-c2ccccc2)cc1
Activity (Mus musculus): 45.8%
IC50 [1]: 42.6 µM
MDA content at 30 mg/kg (Gastric mucosa): 4.3 nmol MDA/100 mg tissue
inhibition in vivo at 10 mg/kg (Rattus norvegicus [2]): 56.2%

O=C(CCc1nnc(-c2ccccc2Cl)o1)c1ccc(-c2ccccc2)cc1
Activity (Mus musculus): 66.1%
UI (Rattus norvegicus [3]): 0.5
MDA content at 30 mg/kg (Gastric mucosa): 5.7 nmol MDA/100 mg tissue
inhibition in vivo at 10 mg/kg (Rattus norvegicus [2]): 46.8%

O=C(CCc1nnc(COc2ccc3ccccc3c2)o1)c1ccc(-c2ccccc2)cc1
Activity (Mus musculus): 68.6%
IC50 [1]: 48.4 µM
MDA content at 30 mg/kg (Gastric mucosa): 5.9 nmol MDA/100 mg tissue
inhibition in vivo at 10 mg/kg (Rattus norvegicus [2]): 59.4%

COc1ccc(-c2nnc(CCC(=O)c3ccc(-c4ccccc4)cc3)o2)cc1OC
Activity (Mus musculus): 57.3%
IC50 [1]: 54.1 µM
MDA content at 30 mg/kg (Gastric mucosa): 4.9 nmol MDA/100 mg tissue
inhibition in vivo at 10 mg/kg (Rattus norvegicus [2]): 62.5%

CC(=O)Oc1ccccc1-c1nnc(CCC(=O)c2ccc(-c3ccccc3)cc2)o1
Activity (Mus musculus): 56.3%
UI (Rattus norvegicus [3]): 0.7
MDA content at 30 mg/kg (Gastric mucosa): 5.8 nmol MDA/100 mg tissue
inhibition in vivo at 10 mg/kg (Rattus norvegicus [2]): 43.7%
